Reference: ChEMBL document CHEMBL4706580, “4-Amino-1,2,4-triazole-3-thione-derived Schiff bases as metallo-β-lactamase inhibitors” (Eur J Med Chem, 2020)
pKi: −log10 of the molar value. Blank lines part the entries; values can stand above or below the compound they belong to. The source made the active and inactive calls. The calls are words filed in the database; no cut-off is given here.

Columns and labels:
[1] = Inhibition of beta-lactamase VIM-2 (unknown origin) expressed in Escherichia coli LZ2310 assessed as potentiation of cefoxitin antibacterial activity by measuring cefoxitin induced diameter of inhibition zone at 80 uM incubated for 18 hrs by disk diffusion method (reference value: 14 mm)
Method in brief: (§1)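 Efflux-deficient E. coli LZ2310 (NorE, MdfA, AcrA knocked out) carrying pLB-II with the cloned MBL gene. Mueller-Hinton, CLSI disk diffusion; antibiotic disks (30 µg cefoxitin for VIM-2, 10 µg ampicillin for VIM-4, 30 µg ceftazidime for NDM-1/IMP-1) loaded with inhibitor in DMSO (≤15 µL). Zone diameter after 18 h, 35 ± 1 °C; DMSO and 220 µg EDTA controls. Triplicate.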

[2] = Inhibition of beta-lactamase CphA (unknown origin) expressed in Escherichia coli BL21(DE3) using imipenem as substrate by measuring substrate hydrolysis at 100 uM by spectrophotometric analysis
Method in brief: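 Enzyme 0.2–0.8 nM in 15 mM cacodylate pH 6.5, no added zinc, pre-incubated 30 min at 21 °C with inhibitor (100 μM screen). Imipenem substrate added from 10 mM stock; hydrolysis at 300 nm, 30 °C. Residual activity vs three uninhibited samples; Ki (1–100 μM inhibitor) by Hanes linearization, competitive model. Triplicate.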

[3] = Inhibition of beta-lactamase IMP-1 (unknown origin) expressed in Escherichia coli BL21(DE3) using imipenem as substrate by measuring substrate hydrolysis at 100 uM by spectrophotometric analysis
Method in brief: (§2)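 Purified enzyme (overproduced in E. coli BL21(DE3), pET-9a; ion-exchange and gel filtration), 1-70 nM final. Reporter substrate 150 μM imipenem, read at 300 nm, 30 °C, 50 mM HEPES pH 7.5. Single-point screen at 100 or 200 μM; Ki from v0/vi vs [I] (0.5–1,000 μM final) assuming competitive inhibition, or Dixon plot. Triplicate.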

[4] = Inhibition of beta-lactamase VIM-2 (unknown origin) expressed in Escherichia coli XL-1 assessed as potentiation of cefoxitin antibacterial activity by measuring cefoxitin induced diameter of inhibition zone at 80 uM incubated for 18 hrs by disk diffusion method (reference value: 8 mm)
Method in brief: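 Wild-type efflux E. coli XL-1 Blue transformed with pLB-II-VIM-2. Mueller-Hinton disk diffusion per CLSI, 30 µg cefoxitin disks loaded with inhibitor dissolved in DMSO (≤15 µL). Growth-inhibition zone measured after 18 h at 35 ± 1 °C; DMSO negative and 220 µg EDTA positive controls. Triplicate.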

[5] = Inhibition of beta-lactamase NDM1 (unknown origin) expressed in Escherichia coli BL21(DE3) using cefotaxime/nitrocefin as substrate by measuring substrate hydrolysis at 50 uM by spectrophotometric analysis
[6] = Inhibition of beta-lactamase VIM2 (unknown origin) expressed in Escherichia coli BL21(DE3) using imipenem as substrate by measuring substrate hydrolysis by spectrophotometric analysis; method in brief: as §2
[7] = Inhibition of beta-lactamase VIM4 (unknown origin) expressed in Escherichia coli BL21(DE3) using imipenem as substrate by measuring substrate hydrolysis at 100 uM by spectrophotometric analysis; method in brief: as §2
[8] = Inhibition of beta-lactamase L1 (unknown origin) expressed in Escherichia coli BL21(DE3) using nitrocefin as substrate by measuring substrate hydrolysis at 100 uM preincubated for 30 mins by spectrophotometric analysis
Method in brief: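 Enzyme 0.2–0.8 nM in 25 mM HEPES pH 7.5 with 50 μM ZnCl2 final, pre-incubated 30 min at 21 °C with inhibitor (100 μM screen). Nitrocefin 100 μM final, read at 482 nm, 30 °C. Residual activity vs three uninhibited samples; Ki (1–100 μM inhibitor) from Hanes linearization, competitive model. Triplicate.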

[9] = Inhibition of beta-lactamase IMP-1 (unknown origin) expressed in Escherichia coli BL21(DE3) using imipenem as substrate by measuring substrate hydrolysis at 200 uM by spectrophotometric analysis; method in brief: as §2
[10] = Inhibition of beta-lactamase NDM-1 (unknown origin) expressed in Escherichia coli LZ2310 assessed as potentiation of ceftazidime antibacterial activity by measuring ceftazidime induced diameter of inhibition zone at 80 uM incubated for 18 hrs by disk diffusion method (reference value: 15 mm); method in brief: as §1
[11] = Inhibition of beta-lactamase NDM1 (unknown origin) expressed in Escherichia coli BL21(DE3) using cefotaxime/nitrocefin as substrate by measuring substrate hydrolysis by spectrophotometric analysis
Method in brief: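 His-tagged enzyme from E. coli BL21(DE3) pET-15b, affinity-purified, 1-70 nM final. Reporter substrate 120 μM cefotaxime (260 nm) or 100 μM nitrocefin (482 nm), 30 °C, 50 mM HEPES pH 7.5. Inhibitor 0.5–1,000 μM final; competitive Ki from v0/vi vs [I] slope or Dixon plot. Triplicate.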

[12] = Inhibition of beta-lactamase VIM2 (unknown origin) expressed in Escherichia coli BL21(DE3) using imipenem as substrate by measuring substrate hydrolysis at 100 uM by spectrophotometric analysis; method in brief: as §2
[13] = Inhibition of beta-lactamase VIM4 (unknown origin) expressed in Escherichia coli BL21(DE3) using imipenem as substrate by measuring substrate hydrolysis by spectrophotometric analysis; method in brief: as §2
Escherichia coli [14] = assay: Synergistic antibacterial activity against NDM-1 producing Escherichia coli assessed as MIC of imipenem at 32 ug/ml by broth microdilution method; format: functional; details: dose 32 µg/ml
Escherichia coli [15] = assay: Synergistic antibacterial activity against NDM-1 producing Escherichia coli assessed as MIC of meropenem at 32 ug/ml by broth microdilution method; format: functional; details: dose 32 µg/ml
Escherichia coli [16] = assay: Synergistic antibacterial activity against NDM-1 producing Escherichia coli assessed as MIC of ceftazidime at 32 ug/ml by broth microdilution method; format: functional; details: dose 32 µg/ml
Escherichia coli [17] = assay: Synergistic antibacterial activity against NDM-1 producing Escherichia coli assessed ass MIC of ceftazidime/avibactam at 32 ug/ml by broth microdilution method; format: functional; details: dose 32 µg/ml
Method in brief: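 MIC of ceftazidime-avibactam (avibactam fixed at 4 µg/mL) by CLSI broth microdilution in Mueller-Hinton broth. Used the NDM-1-producing multidrug-resistant E. coli clinical isolate SI-001M at 5 × 10⁴ CFU/well, with and without inhibitor at a fixed 32 µg/ml. No colistin added. Triplicate determinations.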

Escherichia coli [18] = assay: Antibacterial activity against NDM-1 producing Escherichia coli in presence of colistin by broth microdilution method.; format: functional
HeLa [19] = assay: Cytotoxicity in human HeLa cells assessed as cell lysis upto 250 uM incubated for 72 hrs by membrane integrity assay; format: cell-based
HUVEC = assay: Cytotoxicity in human HUVEC cells assessed as reduction in cell viability upto 100 uM incubated for 72 hrs by MTT assay; format: cell-based
[20] = Inhibition of beta-lactamase L1 (unknown origin) expressed in Escherichia coli BL21(DE3) using nitrocefin as substrate by measuring substrate hydrolysis at 200 uM preincubated for 30 mins by spectrophotometric analysis
[21] = Inhibition of beta-lactamase VIM2 (unknown origin) expressed in Escherichia coli BL21(DE3) using imipenem as substrate by measuring substrate hydrolysis at 200 uM by spectrophotometric analysis; method in brief: as §2
Escherichia coli [22] = assay: Synergistic antibacterial activity against NDM-1 producing Escherichia coli assessed as MIC of imipenem at 32 ug/ml in presence of colistin by broth microdilution method; format: functional; details: dose 32 µg/ml
Escherichia coli [23] = assay: Synergistic antibacterial activity against NDM-1 producing Escherichia coli assessed as MIC of meropenem at 32 ug/ml in presence of colistin by broth microdilution method; format: functional; details: dose 32 µg/ml
Method in brief: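 Broth microdilution per CLSI in Mueller-Hinton broth against a multidrug-resistant NDM-1-producing E. coli clinical isolate (SI-001M), inoculum 5 × 10⁴ CFU/well. […] Run in triplicate.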

Escherichia coli [24] = assay: Synergistic antibacterial activity against NDM-1 producing Escherichia coli assessed as MIC of ceftazidime at 32 ug/ml in presence of colistin by broth microdilution method; format: functional; details: dose 32 µg/ml
Escherichia coli [25] = assay: Synergistic antibacterial activity against NDM-1 producing Escherichia coli assessed ass MIC of ceftazidime/avibactam at 32 ug/ml in presence of colistin by broth microdilution method; format: functional; details: dose 32 µg/ml
HeLa [26] = assay: Cytotoxicity in human HeLa cells assessed as reduction in cell viability upto 250 uM incubated for 72 hrs by MTT assay; format: cell-based

inhibition zone (IZ) [1]: 18 mm
inhibition [2]: 68%
inhibition [3]: 63%
inhibition zone (IZ) [4]: 15 mm
inhibition [5]: 39%
inhibition [7]: 65%
inhibition [8]: 55%
Structure (SMILES): Cc1ccccc1-c1n[nH]c(=S)n1/N=C/c1cccc(O)c1O
pKi [6]: 5.28

inhibition zone (IZ) [1]: 14 mm
inhibition [9]: inactive
inhibition [3]: inactive
inhibition zone (IZ) [10]: 15 mm
inhibition [12]: inactive
inhibition [8]: inactive
MIC (Escherichia coli [14]): 8 µg/mL
MIC (Escherichia coli [15]): 16 µg/mL
MIC (Escherichia coli [16]): > 256 µg/mL
MIC (Escherichia coli [17]): > 256 µg/mL
MIC (Escherichia coli [18]): > 256 µg/mL
inhibition [20]: inactive
inhibition [21]: inactive
MIC (Escherichia coli [22]): 4 µg/mL
MIC (Escherichia coli [23]): 8 µg/mL
MIC (Escherichia coli [24]): > 256 µg/mL
MIC (Escherichia coli [25]): 4 µg/mL
Structure (SMILES): Oc1ccc(/C=N/n2c(-c3ccc(-c4ccccc4)cc3)n[nH]c2=S)c(O)c1
pKi [11]: 5.74
pKi [13]: 5.70
Activity (HeLa [19]): Non-Toxic
Activity (HUVEC): Non-Toxic
Activity (HeLa [26]): Non-Toxic
